Measured values published in ChEMBL document CHEMBL1821590, “Novel dihydropyrimidines and its pyrazole derivatives: synthesis and pharmacological screening” (Eur J Med Chem, 2011).
≈ marks a conversion by molar mass, not a printed value.

Assays:
Format in all cases: functional
[1] = Antioxidant activity assessed as nitric oxide radical scavenging activity after 150 mins
Outline: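 10 mM sodium nitroprusside (4 mL), PBS pH 7.4 (1 mL) and sample or ascorbic acid in DMSO (1 mL, 12.5–100 µg/mL), incubated 150 min at 25 °C. Nitrite detected with sulphanilic acid (5 min) then naphthylethylenediamine (30 min, diffused light). Read at […]. Triplicate. % inhibition = [1 − (Vt/Vc)] × 100. IC50 derived from it.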

[2] = Antioxidant activity assessed as hydrogen peroxide scavenging activity after 10 mins
Outline: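 H2O2 (20 mM) in PBS pH 7.4. 1 mL of sample or ascorbic acid in methanol (12.5–100 µg/mL) added to 2 mL H2O2 solution. A230 read after 10 min. % inhibition = [1 − (Vt/Vc)] × 100. Triplicate, averaged. IC50 derived from % inhibition across concentrations.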

[3] = Antioxidant activity assessed as inhibition of lipid peroxidation using egg lecithin liposomes incubated for 1 hr
Outline: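 Egg lecithin (3 mg/mL, phosphate buffer pH 7.4) sonicated 10 min to form liposomes. Sample or ascorbic acid (12.5–100 µg/mL) added. Peroxidation induced with FeCl3 and L-ascorbic acid, 1 h at 37 °C. Stopped with HCl/TCA/TBA/BHA, boiled 15 min, centrifuged, supernatant read at 532 nm. Triplicate. % inhibition vs control. IC50 derived.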

[4] = Antioxidant activity assessed as potassium ferricyanide ion reducing power after 20 mins
Outline: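 Oyaizu method. Samples or ascorbic acid in DMF (12.5–100 µg/mL) mixed with 0.2 M phosphate buffer pH 6.6 and 1% potassium ferricyanide, 20 min at 50 °C. 10% TCA added, centrifuged. Supernatant mixed with water and 0.1% FeCl3, read at 700 nm. % = [(Vt/Vc) − 1] × 100. IC50 derived.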

[5] = Antiinflammatory activity assessed as inhibition of albumin denaturation at 100 ug/ml by UV-visible spectrophotometry
Outline: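 Compounds dissolved in minimal DMF, diluted in PBS pH 7.4 (final DMF <2.5%). 1 mL test solution (100 µg/mL) plus 1 mL 1% albumin in PBS, 15 min at 27 ± 1 °C, then heated 10 min at 60 ± 1 °C. After cooling, turbidity read at 660 nm. % inhibition = [(Vt/Vc) − 1] × 100 against a no-drug control. Triplicate, averaged. Diclofenac standard.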

[6] = test system: Metaphire posthuma; test: Anthelmintic activity against Pheretima posthuma assessed as time taken for complete parasite paralysis at 0.1% w/v
Outline: (§1)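 Earthworms (Pheretima posthuma) exposed to test solutions at 0.1, 0.2 and 0.5% w/v; time in minutes to complete paralysis (worms motionless) recorded. Albendazole as standard. Mean of three determinations ± S.D.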

[7] = test system: Metaphire posthuma; test: Anthelmintic activity against Pheretima posthuma assessed as time taken for complete parasite paralysis at 0.2% w/v; outline: as §1
[8] = test system: Metaphire posthuma; test: Anthelmintic activity against Pheretima posthuma assessed as time taken for complete parasite paralysis at 0.5% w/v; outline: as §1
[9] = test system: Metaphire posthuma; test: Anthelmintic activity against Pheretima posthuma assessed as time taken for parasite death at 0.1% w/v
Outline: (§2)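 Earthworms (Pheretima posthuma, spelled Perituma posthuma in text) exposed to test compounds at 0.1, 0.2 and 0.5% w/v. Albendazole served as standard, with an untreated control. Paralysis was recorded as the time until worms became motionless, then time to death was recorded, in minutes. Each value is the mean of three determinations with S.D.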

[10] = test system: Metaphire posthuma; test: Anthelmintic activity against Pheretima posthuma assessed as time taken for parasite death at 0.2% w/v; outline: as §2
[11] = test system: Metaphire posthuma; test: Anthelmintic activity against Pheretima posthuma assessed as time taken for parasite death at 0.5% w/v; outline: as §2
[12] = test system: Escherichia coli; test: Antimicrobial activity against Escherichia coli at 25 ug/ml by agar plate diffusion technique; conditions: read-out: IZ
Outline: (§3)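 Agar plate diffusion against E. coli, P. aeruginosa, S. aureus and B. subtilis, with compounds at 25, 50 and 100 µg/mL. Streptomycin as standard.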

[13] = test system: Escherichia coli; test: Antimicrobial activity against Escherichia coli at 50 ug/ml by agar plate diffusion technique; conditions: read-out: IZ; outline: as §3
[14] = test system: Escherichia coli; test: Antimicrobial activity against Escherichia coli at 100 ug/ml by agar plate diffusion technique; conditions: read-out: IZ; outline: as §3
[15] = test system: Pseudomonas aeruginosa; test: Antimicrobial activity against Pseudomonas aeruginosa at 25 ug/ml by agar plate diffusion technique; conditions: read-out: IZ; outline: as §3
[16] = test system: Pseudomonas aeruginosa; test: Antimicrobial activity against Pseudomonas aeruginosa at 50 ug/ml by agar plate diffusion technique; conditions: read-out: IZ; outline: as §3
[17] = test system: Pseudomonas aeruginosa; test: Antimicrobial activity against Pseudomonas aeruginosa at 100 ug/ml by agar plate diffusion technique; conditions: read-out: IZ; outline: as §3
[18] = test system: Bacillus subtilis; test: Antimicrobial activity against Bacillus subtilis at 25 ug/ml by agar plate diffusion technique; conditions: read-out: IZ; outline: as §3
[19] = test system: Bacillus subtilis; test: Antimicrobial activity against Bacillus subtilis at 50 ug/ml by agar plate diffusion technique; conditions: read-out: IZ; outline: as §3
[20] = test system: Bacillus subtilis; test: Antimicrobial activity against Bacillus subtilis at 100 ug/ml by agar plate diffusion technique; conditions: read-out: IZ; outline: as §3
[21] = test system: Staphylococcus aureus; test: Antimicrobial activity against Staphylococcus aureus at 25 ug/ml by agar plate diffusion technique; conditions: read-out: IZ; outline: as §3
[22] = test system: Staphylococcus aureus; test: Antimicrobial activity against Staphylococcus aureus at 50 ug/ml by agar plate diffusion technique; conditions: read-out: IZ; outline: as §3
[23] = test system: Staphylococcus aureus; test: Antimicrobial activity against Staphylococcus aureus at 100 ug/ml by agar plate diffusion technique; conditions: read-out: IZ; outline: as §3
[24] = test system: Candida albicans; test: Antimicrobial activity against Candida albicans at 25 ug/ml by paper disc method; conditions: read-out: IZ
Outline: (§4)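 Paper disc method against A. niger and C. albicans, with compounds at 25, 50 and 100 µg/mL. Amphotericin-B as standard.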

[25] = test system: Candida albicans; test: Antimicrobial activity against Candida albicans at 50 ug/ml by paper disc method; conditions: read-out: IZ; outline: as §4
[26] = test system: Candida albicans; test: Antimicrobial activity against Candida albicans at 100 ug/ml by paper disc method; conditions: read-out: IZ; outline: as §4
[27] = test system: Aspergillus niger; test: Antimicrobial activity against Aspergillus niger at 25 ug/ml by paper disc method; conditions: read-out: IZ; outline: as §4
[28] = test system: Aspergillus niger; test: Antimicrobial activity against Aspergillus niger at 50 ug/ml by paper disc method; conditions: read-out: IZ; outline: as §4
[29] = test system: Aspergillus niger; test: Antimicrobial activity against Aspergillus niger at 100 ug/ml by paper disc method; conditions: read-out: IZ; outline: as §4

Row | SMILES | IC50 [1] [µg/mL] | IC50 [2] [µg/mL] | IC50 [3] [µg/mL] | IC50 [4] [µg/mL] | inhibition [5] [%] | Time [6] [min] | Time [7] [min] | Time [8] [min] | Time [9] [min] | Time [10] [min] | Time [11] [min] | zone of inhibition at 25 µg/mL [12] [mm] | zone of inhibition at 50 µg/mL [13] [mm] | zone of inhibition at 100 µg/mL [14] [mm] | zone of inhibition at 25 µg/mL [15] [mm] | zone of inhibition at 50 µg/mL [16] [mm] | zone of inhibition at 100 µg/mL [17] [mm] | zone of inhibition at 25 µg/mL [18] [mm] | zone of inhibition at 50 µg/mL [19] [mm] | zone of inhibition at 100 µg/mL [20] [mm] | also measured
1 | CCOC(=O)c1cnn(-c2nc(-c3ccc(N(C)C)cc3)c(C#N)c(=O)n2C)c1N | 115 (≈ 282 µM) | 119 (≈ 292 µM) | 111 (≈ 272 µM) | 98 (≈ 241 µM) | 20.4 | 41.45 | 46.58 | 42.87 | 49.79 | 57.55 | 58.72 | 11.1 | 10.2 | 14 | 8.29 | 11.9 | 16.7 | 11.2 | 14.8 | 20.9 | zone of inhibition at 25 µg/mL [21]: 10.1 mm; zone of inhibition at 50 µg/mL [22]: 13.5 mm; zone of inhibition at 100 µg/mL [23]: 16.5 mm; zone of inhibition at 25 µg/mL [24]: 10.4 mm; zone of inhibition at 50 µg/mL [25]: 13.7 mm; zone of inhibition at 100 µg/mL [26]: 17.7 mm; zone of inhibition at 25 µg/mL [27]: 10.2 mm; zone of inhibition at 50 µg/mL [28]: 12.2 mm; zone of inhibition at 100 µg/mL [29]: 18.3 mm
2 | CCOC(=O)c1cnn(-c2nc(-c3cccc(OC)c3OC)c(C#N)c(=O)n2C)c1N | 69 (≈ 163 µM) | 67 (≈ 158 µM) | 57 (≈ 134 µM) | 54 (≈ 127 µM) | 33.9 | 75.14 | 55.1 | 43.9 | 87.55 | 62.12 | 52.69 | 10.3 | 12.4 | 16.2 | 9.9 | 12.3 | 17.4 | 11.6 | 15.1 | 19.2 | zone of inhibition at 25 µg/mL [21]: 10.3 mm; zone of inhibition at 50 µg/mL [22]: 14.1 mm; zone of inhibition at 100 µg/mL [23]: 18.7 mm; zone of inhibition at 25 µg/mL [24]: 9.41 mm; zone of inhibition at 50 µg/mL [25]: 13.5 mm; zone of inhibition at 100 µg/mL [26]: 17 mm; zone of inhibition at 25 µg/mL [27]: 10.8 mm; zone of inhibition at 50 µg/mL [28]: 12.1 mm; zone of inhibition at 100 µg/mL [29]: 18.9 mm
3 | CCOC(=O)c1cnn(-c2nc(-c3ccc(Cl)cc3)c(C#N)c(=O)n2C)c1N | 87 (≈ 218 µM) | 94 (≈ 236 µM) | 88 (≈ 221 µM) | 64 (≈ 160 µM) | 64.6 | 49.28 | 41.03 | 34.76 | 64.72 | 58.23 | 56.33 | 14.7 | 19.5 | 25 | 11.8 | 17.1 | 25.7 | 14.2 | 16.7 | 25.4 | zone of inhibition at 25 µg/mL [21]: 13.1 mm; zone of inhibition at 50 µg/mL [22]: 17.1 mm; zone of inhibition at 100 µg/mL [23]: 22 mm; zone of inhibition at 25 µg/mL [24]: 12.2 mm; zone of inhibition at 50 µg/mL [25]: 16 mm; zone of inhibition at 100 µg/mL [26]: 21.8 mm; zone of inhibition at 25 µg/mL [27]: 11.6 mm; zone of inhibition at 50 µg/mL [28]: 15.6 mm; zone of inhibition at 100 µg/mL [29]: 23.8 mm
4 | COc1cccc(-c2nc(NN)n(C)c(=O)c2C#N)c1OC | 54 (≈ 179 µM) | 36 (≈ 119 µM) | 37 (≈ 123 µM) | 44 (≈ 146 µM) | 24.6 | 55.23 | 55.57 | 51.42 | 71.45 | 70.25 | 67.22 | 7.38 | 7.16 | 8.12 | 6.15 | 8.12 | 9.15 | 9.9 | 12.2 | 16.7 | zone of inhibition at 25 µg/mL [21]: 8.72 mm; zone of inhibition at 50 µg/mL [22]: 11.2 mm; zone of inhibition at 100 µg/mL [23]: 15.8 mm; zone of inhibition at 25 µg/mL [24]: 10.1 mm; zone of inhibition at 50 µg/mL [25]: 11 mm; zone of inhibition at 100 µg/mL [26]: 17.9 mm; zone of inhibition at 25 µg/mL [27]: 8.38 mm; zone of inhibition at 50 µg/mL [28]: 10.3 mm; zone of inhibition at 100 µg/mL [29]: 16.7 mm
5 | CSc1nc(-c2ccccc2Cl)c(C#N)c(=O)n1C | 81 (≈ 278 µM) | 67 (≈ 230 µM) | 72 (≈ 247 µM) | 76 (≈ 260 µM) | 72.2 | 55.29 | 40.27 | 40.61 | 72.39 | 55.8 | 50.24 | 9.64 | 10.2 | 12.4 | 8.52 | 10.4 | 12 | 14.2 | 19.3 | 28.8 | zone of inhibition at 25 µg/mL [21]: 9.4 mm; zone of inhibition at 50 µg/mL [22]: 12.3 mm; zone of inhibition at 100 µg/mL [23]: 16.8 mm; zone of inhibition at 25 µg/mL [24]: 9.18 mm; zone of inhibition at 50 µg/mL [25]: 13.8 mm; zone of inhibition at 100 µg/mL [26]: 20.8 mm; zone of inhibition at 25 µg/mL [27]: 10.6 mm; zone of inhibition at 50 µg/mL [28]: 10.6 mm; zone of inhibition at 100 µg/mL [29]: 17.5 mm
6 | CSc1nc(-c2ccccc2O)c(C#N)c(=O)n1C | 58 (≈ 212 µM) | 39 (≈ 143 µM) | 44 (≈ 161 µM) | 52 (≈ 190 µM) | 51.9 | 40.28 | 39.46 | 35.14 | 50.82 | 48.34 | 45.3 | 6.25 | 9.16 | 11.3 | 6.36 | 8.16 | 10.8 | 12.8 | 16.9 | 25.5 | zone of inhibition at 25 µg/mL [21]: 8.14 mm; zone of inhibition at 50 µg/mL [22]: 9.33 mm; zone of inhibition at 100 µg/mL [23]: 11.2 mm; zone of inhibition at 25 µg/mL [24]: 8.84 mm; zone of inhibition at 50 µg/mL [25]: 12.6 mm; zone of inhibition at 100 µg/mL [26]: 20 mm; zone of inhibition at 25 µg/mL [27]: 8 mm; zone of inhibition at 50 µg/mL [28]: 9.46 mm; zone of inhibition at 100 µg/mL [29]: 15.4 mm
